Legend:
[1] = target: T1, Polyunsaturated fatty acid 5-lipoxygenase (Homo sapiens, UniProt P09917); assay: Inhibition of human neutrophil 5-lipoxygenase
T1 sequence (P09917 whole entry): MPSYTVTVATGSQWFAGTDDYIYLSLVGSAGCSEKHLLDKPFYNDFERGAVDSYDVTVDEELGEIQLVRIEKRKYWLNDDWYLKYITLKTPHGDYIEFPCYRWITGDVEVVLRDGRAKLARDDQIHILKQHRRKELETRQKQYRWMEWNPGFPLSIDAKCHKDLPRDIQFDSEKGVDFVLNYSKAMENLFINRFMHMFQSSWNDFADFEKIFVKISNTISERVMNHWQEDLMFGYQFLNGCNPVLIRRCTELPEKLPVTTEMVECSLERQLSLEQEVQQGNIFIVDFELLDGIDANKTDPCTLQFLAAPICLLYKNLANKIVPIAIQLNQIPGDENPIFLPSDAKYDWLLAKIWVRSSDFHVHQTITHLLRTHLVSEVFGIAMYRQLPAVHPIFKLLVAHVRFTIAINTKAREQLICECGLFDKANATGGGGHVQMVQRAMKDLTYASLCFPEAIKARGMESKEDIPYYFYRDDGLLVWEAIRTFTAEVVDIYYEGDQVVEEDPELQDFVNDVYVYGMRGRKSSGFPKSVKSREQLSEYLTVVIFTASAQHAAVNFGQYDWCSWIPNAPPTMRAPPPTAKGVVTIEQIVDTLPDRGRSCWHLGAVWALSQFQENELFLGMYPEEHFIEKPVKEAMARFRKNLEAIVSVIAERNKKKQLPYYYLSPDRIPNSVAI

[2] = target: T2, Polyunsaturated fatty acid 5-lipoxygenase (Homo sapiens) (UniProt P09917); assay: Inhibition of lipoxygenase at the concentration of 1 uM
T2 sequence (whole entry): T1 sequence (P09917 whole entry)
Summary of the method: (§1)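 5-LO activity measured in human peripheral blood leukocytes. Percent inhibition at a single test concentration is compared with untreated control, with significance by ANOVA and Tukey's multiple comparisons test (p < 0.05).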

[3] = target: T3, Cyclooxygenase (Homo sapiens, UniProt P35354+P23219); assay: Inhibition of human platelet Prostaglandin G/H synthase
[4] = target: T2, Polyunsaturated fatty acid 5-lipoxygenase (Homo sapiens); assay: Inhibition of lipoxygenase at the concentration of 0.1 uM; summary of the method: as §1
[5] = target: T3, Cyclooxygenase; assay: Inhibition of human platelet Prostaglandin G/H synthase at the concentration of 1 uM
Summary of the method: (§2)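 CO activity measured in human platelets. Percent inhibition at a single test concentration is compared with untreated control, with significance by ANOVA and Tukey's multiple comparisons test (p < 0.05).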

[6] = Inhibition of human platelet Prostaglandin G/H synthase at the concentration of 10 uM; summary of the method: as §2
[7] = target: T2, Polyunsaturated fatty acid 5-lipoxygenase (Homo sapiens); assay: Inhibition of human neutrophil 5-lipoxygenase at the concentration of 1 uM; summary of the method: as §1
[8] = target: T2, Polyunsaturated fatty acid 5-lipoxygenase (Homo sapiens); assay: Inhibition of human neutrophil 5-lipoxygenase at the concentration of 0.1 uM; summary of the method: as §1

Row | SMILES | IC50 [1] | inhibition [2] | IC50 [3] | inhibition [4] | inhibition [5] | inhibition [6] | inhibition [7] | inhibition [8]
1 | Cc1ccc(/C=C/c2cc(C(C)(C)C)c(O)c(C(C)(C)C)c2)cc1 | > 1 µM | 0% | 10 µM |  |  |  |  | 
2 | C=CCc1cc(/C=C/c2cccs2)cc(C)c1O | 0.065 µM |  | 0.73 µM |  |  |  |  | 
3 | Cc1cc(/C=C/c2ccc3ccccc3c2)cc(C)c1O | < 1 µM | 61% | < 10 µM | 16% | 37% | 66% |  | 
4 | Cc1cc(/C=C/C(=O)c2ccc(F)cc2)cc(C)c1O | > 1 µM | 33% | < 10 µM |  | 43% | 71% |  | 
5 | COc1cc(/C=C/c2cccs2)cc(OC)c1O | ~0.1 µM |  | < 10 µM |  | 1% | 86% | 93% | 52%
6 | Cc1cc(/C=C/c2c(F)cccc2F)cc(C)c1O | < 1 µM | 96% | < 1 µM | 12% | 73% | 94% |  | 
7 | CC(C)c1cc(/C=C/c2ccc(F)cc2)cc(C(C)C)c1O | > 1 µM | 40% | < 10 µM |  | 12% | 74% |  | 
8 | Cc1cc(C(=O)/C=C/c2cccs2)cc(C)c1O | > 1 µM | 0% | < 10 µM |  | 25% | 82% |  | 
9 | CC(C)(C)c1cc(C(=O)c2cccs2)cc(C(C)(C)C)c1O [PRIFELONE] | 4.8 µM |  | 0.0057 µM |  |  |  |  | 
10 | Cc1cc(/C=C/c2ccc(Cl)s2)cc(C)c1O | < 1 µM |  | 1.3 µM |  |  |  | 92% | 32%
11 | Cc1cc(CCc2ccc(F)cc2)cc(C)c1O | > 1 µM | 44% | 0.3 µM |  |  |  |  | 
12 | Cc1ccc(C)c(/C=C/c2cc(C)c(O)c(C)c2)c1 | 0.24 µM |  | 1.3 µM |  |  |  |  | 
13 | CCc1cc(/C=C/c2ccc(C)cc2)cc(CC)c1O | < 1 µM | 91% | < 10 µM | 21% | 35% | 73% |  | 
14 | Cc1cc(/C=C/c2cccc(C(=O)O)c2)cc(C)c1O | > 1 µM | 0% | > 10 µM |  | 0% | 0% |  | 
15 | COc1ccc(/C=C/c2cc(C(C)(C)C)c(O)c(C(C)(C)C)c2)cc1 | > 1 µM |  | > 10 µM |  | 0% | 5% | 0% | 
16 | Cc1cc(/C=C/c2ccccc2Br)cc(C)c1O | < 1 µM | 94% | < 1 µM | 26% | 84% | 91% |  | 
17 | Cc1cc(CCC(=O)c2ccc(F)cc2)cc(C)c1O | > 1 µM |  | < 10 µM |  | 29% | 80% | 44% | 
18 | CCCCOc1ccc(/C=C/c2cc(C)c(O)c(C)c2)cc1 | ~1 µM |  | < 10 µM |  | 32% | 67% | 53% | 7%
19 | Cc1cc(/C=C/c2ccccn2)cc(C)c1O | < 1 µM |  | 2.5 µM |  |  |  | 82% | 29%
20 | Cc1cc(/C=C/c2cccc3ccccc23)cc(C)c1O | < 1 µM | 94% |  | 27% |  |  |  | 
21 | Cc1cc(/C=C/c2ccccc2)cc(C)c1O | 0.1 µM |  | 4.2 µM |  |  |  |  | 
22 | CCc1cc(/C=C/c2ccc(OC)cc2)cc(CC)c1O | < 1 µM |  | < 10 µM |  | 33% | 80% | 90% | 15%
23 | Cc1cc(/C=C/c2ccc(F)cc2F)cc(C)c1O | < 1 µM | 100% | 0.71 µM | 25% |  |  |  | 
24 | Cc1cc(/C=C/c2ccc(Cl)cc2)cc(C)c1O | 0.17 µM |  | 0.75 µM |  |  |  |  | 
25 | COc1cc(/C=C/c2cccs2)cc(F)c1O | < 1 µM |  | < 10 µM |  | 42% | 97% | 89% | 31%
26 | CC(C)c1cc(/C=C/c2cccs2)cc(C(C)C)c1O | < 1 µM |  | < 1 µM |  |  |  | 94% | 14%

Row | SMILES | IC50 [1] | inhibition [2] | IC50 [3] | inhibition [4] | inhibition [5] | inhibition [6] | inhibition [7] | inhibition [8]
27 | Cc1cc(/C=C/c2ccccc2OCc2ccccc2)cc(C)c1O | < 1 µM |  | ~ 1 uM |  | 45% | 92% | 95% | 18%
28 | Cc1cc(/C=C/C(=O)c2cccs2)cc(C)c1O | > 1 µM | 22% | < 10 µM |  | 37% | 82% |  | 
29 | Cc1ccc(/C=C/c2cc(C)c(O)c(C)c2)s1 | < 1 µM |  | 0.78 µM |  |  |  | 87% | 26%
30 | COc1ccc(/C=C/c2cc(C(C)C)c(O)c(C(C)C)c2)cc1 | < 1 µM |  | < 10 µM |  | 18% | 84% | 71% | 13%
31 | CC(C)(C)c1cc(/C=C/c2cccs2)cc(C(C)(C)C)c1O | 1.2 µM |  | 0.034 µM |  |  |  |  | 
32 | CC(C)(C)c1cc(/C=C2\CCOC2=O)cc(C(C)(C)C)c1O |  |  | 0.11 µM |  |  |  |  | 
33 | Cc1cc(C(=O)c2cccs2)cc(C)c1O | > 1 µM |  | < 1 µM |  | 60% | 90% | 1% | 
34 | Cc1cc(/C=C/c2ccncc2)cc(C)c1O | 1 µM | 51% | > 10 µM | 1% | 0% | 17% |  | 
35 | CC(C)(C)c1cc(/C=C/c2ccc(F)cc2)cc(C(C)(C)C)c1O | > 1 µM | 18% | 0.61 µM | 24% |  |  |  | 
36 | CCc1ccc(/C=C/c2cc(C)c(O)c(C)c2)cc1 | 0.59 µM |  | 0.51 µM |  |  |  |  | 
37 | Cc1cc(/C=C/c2ccccc2C(F)(F)F)cc(C)c1O | < 1 µM | 94% | < 1 µM | 14% | 76% | 72% |  | 
38 | COc1ccccc1/C=C/c1cc(C)c(O)c(C)c1 | 0.1 µM |  | 1.1 µM |  |  |  |  | 
39 | C/C(=C\c1cc(C)c(O)c(C)c1)c1ccc(F)cc1 | 0.43 µM |  | 0.63 µM |  |  |  |  | 
40 | Cc1cc(/C=C2\CCOC2=O)cc(C)c1O | > 1 µM | 1% | > 10 µM |  | 0% | 0% |  | 
41 | CCCOc1ccc(/C=C/c2cc(C)c(O)c(C)c2)cc1 | < 1 µM |  | 0.19 µM |  |  |  | 90% | 27%
42 | Cc1cc(/C=C/c2cccs2)cc(Cl)c1O | < 1 µM |  | 0.23 µM |  |  |  | 93% | 29%
43 | Cc1cc(/C=C/c2cccnc2)cc(C)c1O | 0.37 µM |  | 11 µM |  |  |  |  | 
44 | CC(C)c1cc(/C=C/c2cccnc2)cc(C(C)C)c1O | 0.2 µM |  | < 10 µM |  |  |  |  | 
45 | Cc1cc(/C=C/c2cccs2)cc(F)c1O | < 1 µM |  | < 1 µM |  | 72% | 95% | 90% | 18%
46 | Cc1cc(/C=C/c2csc3ccccc23)cc(C)c1O | < 1 µM | 87% | 0.4 µM | 13% |  |  |  | 
47 | CCc1cc(/C=C/c2cccs2)cc(CC)c1O | ~0.1 µM |  | < 10 µM |  | 39% | 96% | 89% | 52%
48 | Cc1cc(Cc2cccnc2)cc(C)c1O | > 1 µM |  | > 10 µM |  | 0% | 7% | 5% | 
49 | Cc1cc(/C=C/c2ccc(C(=O)O)cc2)cc(C)c1O | > 1 µM | 0% | > 10 µM |  | 0% | 0% |  | 
50 | Cc1cc(/C=C/c2ccc(C(C)C)cc2)cc(C)c1O | > 1 µM | 30% | 1.4 µM | 11% |  |  |  | 
51 | Cc1cc(CCc2cccs2)cc(C)c1O | < 1 µM |  | 0.11 µM |  |  |  | 67% | 11%

Source: ChEMBL document CHEMBL1124816, “Effect of structure on potency and selectivity in 2,6-disubstituted 4-(2-arylethenyl)phenol lipoxygenase inhibitors” (J Med Chem, 1990)
